What was measured:
T. gondii parasites = assay: Invasion inhibition assay of T. gondii into host fibroblast cells; type: cell-based, Toxoplasma gondii
How it was run: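 Type I RH strain, clone 2F, expressing E. coli β-galactosidase. Compound came from a 10 mM DMSO stock diluted in medium with 1% DMSO, which was also the vehicle control. Parasites were preincubated with compound for 20 min at room temperature. Then 5 × 10^2 parasites/well were added to confluent human foreskin fibroblasts in DMEM/10% FBS, centrifuged ~300g for 5 min, and cultured at 37°C, 5% CO2. EC50 from a variable-slope sigmoidal fit; three experiments, each in triplicate.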

mammalian actin = mammalian actin (Oryctolagus cuniculus, UniProt P68135); assay: Pyrene fluorescence actin polymerization assay; type: biochemical; settings: for Inhibition of mammalian actin polymerization at 10 μM: 10 μM compound; for inhibition at 10 µM: read-out: Inhibition of mammalian actin polymerization at 10 μM; for inhibition at 100 µM: read-out: Inhibition of mammalian actin polymerization at 100 μM
How it was run: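 Actin was 5% pyrene-labelled, held in Ca buffer G (2 mM Tris pH 8, 0.2 mM ATP). It was converted to the Mg2+ form (final 1 mM EGTA, 0.1 mM MgCl2) for 2 min at room temperature. Actin at 2.5 μM final was preincubated 1 min with compound in DMSO; latrunculin B was the positive control. Polymerisation was started with KCl 50 mM, imidazole 10 mM pH 7, MgCl2 1 mM, EGTA 1 mM. Pyrene fluorescence (ex 365/em 407 nm) was read every 15 s for 90 min, in triplicate.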

SMILES: COc1ccc(CN2C(=O)SC[C@H]2C2(OC)CC(OC(=O)C3CCCC3)CCO2)cc1 (stereo partly drawn) [Compound 11, 2-Methoxy-2-((R)-3-(4-methoxybenzyl)-2-oxothiazolidin-4-yl)tetrahydro-2H-pyran-4-yl cyclopentanecarboxylate]
- activity against T. gondii (in words) (T. gondii parasites): inactive

SMILES: C/C1=C/C(=O)O[C@@H]2C[C@@H](CC[C@H](C)/C=C\CC1)O[C@@](O)([C@@H]1CSC(=O)N1)C2 [Latrunculin B, latrunculin B, reference compound]
- Inhibition of mammalian actin polymerization at 10 μM (mammalian actin; 2.5 μM actin, pyrene fluorescence): 100%
- Inhibition of mammalian actin polymerization at 10 μM (mammalian actin; 2.5 μM actin, pyrene fluorescence, listed as latrunculin B): 100%
- Inhibition of mammalian actin polymerization at 100 μM (mammalian actin; 100 μM compound, 2.5 μM actin, pyrene fluorescence): 100%

SMILES: COc1ccc(CN2C(=O)SC[C@H]2C2(OC)CC(OC(=O)c3ccccc3-c3cccs3)CCO2)cc1 (stereo partly drawn) [Compound 15, 2-Methoxy-2-((R)-3-(4-methoxybenzyl)-2-oxothiazolidin-4-yl)tetrahydro-2H-pyran-4-yl 2-(thiophen-2-yl)benzoate]
- inhibition at 10 µM (mammalian actin): < 10%
- inhibition at 100 µM (mammalian actin): < 10%

SMILES: COc1ccc(CN2C(=O)SC[C@H]2C2(OC)CC(OC(=O)c3ccccc3C3=CCCCC3)CCO2)cc1 (stereo partly drawn) [Compound 16, 2-Methoxy-2-((R)-3-(4-methoxybenzyl)-2-oxothiazolidin-4-yl)tetrahydro-2H-pyran-4-yl 2',3',4',5'-tetrahydro-[1,1'-biphenyl]-2-carboxylate]
- inhibition at 10 µM (mammalian actin): < 10%
- inhibition at 100 µM (mammalian actin): < 10%

SMILES: CCCCC(=O)OC1CCOC(OC)([C@@H]2CSC(=O)N2Cc2ccc(OC)cc2)C1 (stereo partly drawn) [Compound 10, 2-Methoxy-2-((R)-3-(4-methoxybenzyl)-2-oxothiazolidin-4-yl)tetrahydro-2H-pyran-4-yl pentanoate]
- activity against T. gondii (in words) (T. gondii parasites): inactive

SMILES: COc1ccc(CN2C(=O)SC[C@H]2C2(OC)CC(OC(=O)c3ccccc3I)CCO2)cc1 (stereo partly shown) [Compound 14, 2-Methoxy-2-(3-(4-methoxybenzyl)-2-oxothiazolidin-4-yl)tetrahydro-2H-pyran-4-yl 2-iodobenzoate]
- inhibition at 10 µM (mammalian actin): < 10%
- inhibition at 100 µM (mammalian actin): < 10%

SMILES: COc1ccc(CN2C(=O)SC[C@H]2C2(OC)CC(OC(=O)c3ccccc3-c3cccc4ccccc34)CCO2)cc1 (stereo partly drawn) [Compound 17, 2-Methoxy-2-((R)-3-(4-methoxybenzyl)-2-oxothiazolidin-4-yl)tetrahydro-2H-pyran-4-yl 2-(naphthalen-1-yl)benzoate]
- inhibition at 10 µM (mammalian actin): < 10%
- inhibition at 100 µM (mammalian actin): < 10%
